From ChEMBL document CHEMBL1154788, “Synthesis and antibacterial activity of some novel bis-1,2,4-triazolo[3,4-b]-1,3,4-thiadiazoles and bis-4-thiazolidinone derivatives from terephthalic dihydrazide” (2009)

Columns and labels:
Escherichia coli = test: Antibacterial activity against Escherichia coli ATTC 25922 at 1 mg/ml after 24 hrs by well-diffusion method; assay type: functional; settings: ATTC 25922, 24 h, read-out: DIZ
How it was run: (§1)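 Agar well diffusion. About 1 cm3 of a 24 h infusion-broth culture (10^6 cfu cm-3) was mixed in plates with 15 cm3 molten nutrient agar held at 45°C. Once the agar set, 6 mm wells were punched and filled with compound solution (1 mg ml-1 in DMSO). Plates were incubated 24 h at 37°C, and the inhibition-zone diameter was measured. Ciprofloxacin and sulphamethoxazole were the standards.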

Klebsiella pneumoniae = test: Antibacterial activity against Klebsiella pneumoniae ATCC 10031 at 1 mg/ml after 24 hrs by well-diffusion method; assay type: functional; settings: ATCC 10031, 24 h, read-out: DIZ
Bacillus cereus = test: Antibacterial activity against Bacillus cereus ATTC 10702 at 1 mg/ml after 24 hrs by well-diffusion method; assay type: functional; settings: ATTC 10702, 24 h, read-out: DIZ; how it was run: as §1
Salmonella typhimurium = test: Antibacterial activity against Salmonella Typhimurium ATTC 23564 at 1 mg/ml after 24 hrs by well-diffusion method; assay type: functional, Salmonella enterica subsp. enterica serovar Typhimurium; settings: Salmonella enterica, ATTC 23564, 24 h; read-out: DIZ

SMILES: O=C(NN1C(=O)CSC1c1ccccc1Cl)c1ccc(C(=O)NN2C(=O)CSC2c2ccccc2Cl)cc1 (stereo not given)
- zone of inhibition at 1000 µg/mL (Escherichia coli): 7 mm
- zone of inhibition at 1000 µg/mL (Klebsiella pneumoniae): 6 mm
- zone of inhibition at 1000 µg/mL (Bacillus cereus): 6 mm
- zone of inhibition at 1000 µg/mL (Salmonella typhimurium): 6 mm

SMILES: O=C(NN1C(=O)CSC1c1ccccc1)c1ccc(C(=O)NN2C(=O)CSC2c2ccccc2)cc1 (stereo not given)
- zone of inhibition at 1000 µg/mL (Escherichia coli): 8 mm
- zone of inhibition at 1000 µg/mL (Klebsiella pneumoniae): 6 mm
- zone of inhibition at 1000 µg/mL (Bacillus cereus): 8 mm
- zone of inhibition at 1000 µg/mL (Salmonella typhimurium): 7 mm

SMILES: O=C(O)c1cn(C2CC2)c2cc(N3CCNCC3)c(F)cc2c1=O [CIPROFLOXACIN]
- zone of inhibition at 1000 µg/mL (Klebsiella pneumoniae): 21 mm
- zone of inhibition at 1000 µg/mL (Bacillus cereus): 18 mm
- zone of inhibition at 1000 µg/mL (Salmonella typhimurium): 23 mm

SMILES: O=C(N/N=C/c1ccc(O)cc1)c1ccc(C(=O)N/N=C/c2ccc(O)cc2)cc1
- zone of inhibition at 1000 µg/mL (Escherichia coli): 5 mm
- zone of inhibition at 1000 µg/mL (Klebsiella pneumoniae): 5 mm
- zone of inhibition at 1000 µg/mL (Bacillus cereus): 6 mm
- zone of inhibition at 1000 µg/mL (Salmonella typhimurium): 5 mm

SMILES: Nc1ccc(-c2nnc(-c3ccc(-c4nnc(-c5ccc(N)cc5)o4)cc3)o2)cc1
- zone of inhibition at 1000 µg/mL (Escherichia coli): 6 mm
- zone of inhibition at 1000 µg/mL (Klebsiella pneumoniae): 5 mm
- zone of inhibition at 1000 µg/mL (Bacillus cereus): 6 mm
- zone of inhibition at 1000 µg/mL (Salmonella typhimurium): 5 mm

SMILES: O=C(N/N=C/c1ccccc1)c1ccc(C(=O)N/N=C/c2ccccc2)cc1
- zone of inhibition at 1000 µg/mL (Escherichia coli): 6 mm
- zone of inhibition at 1000 µg/mL (Klebsiella pneumoniae): 5 mm
- zone of inhibition at 1000 µg/mL (Bacillus cereus): 4 mm
- zone of inhibition at 1000 µg/mL (Salmonella typhimurium): 4 mm

SMILES: Clc1ccc(-c2nnc(-c3ccc(-c4nnc(-c5ccc(Cl)cc5)o4)cc3)o2)cc1
- zone of inhibition at 1000 µg/mL (Escherichia coli): 8 mm
- zone of inhibition at 1000 µg/mL (Klebsiella pneumoniae): 4 mm
- zone of inhibition at 1000 µg/mL (Bacillus cereus): 8 mm
- zone of inhibition at 1000 µg/mL (Salmonella typhimurium): 6 mm

SMILES: O=C(NN1C(=O)CSC1c1ccccc1Br)c1ccc(C(=O)NN2C(=O)CSC2c2ccccc2Br)cc1 (stereo not given)
- zone of inhibition at 1000 µg/mL (Escherichia coli): 7 mm
- zone of inhibition at 1000 µg/mL (Klebsiella pneumoniae): 7 mm
- zone of inhibition at 1000 µg/mL (Bacillus cereus): 7 mm
- zone of inhibition at 1000 µg/mL (Salmonella typhimurium): 6 mm

SMILES: Clc1ccccc1-c1nn2c(-c3ccc(-c4nnc5sc(-c6ccccc6Cl)nn45)cc3)nnc2s1
- zone of inhibition at 1000 µg/mL (Escherichia coli): 6 mm
- zone of inhibition at 1000 µg/mL (Klebsiella pneumoniae): 6 mm
- zone of inhibition at 1000 µg/mL (Bacillus cereus): 7 mm
- zone of inhibition at 1000 µg/mL (Salmonella typhimurium): 6 mm

SMILES: COc1ccc(/C=N/NC(=O)c2ccc(C(=O)N/N=C/c3ccc(OC)cc3)cc2)cc1
- zone of inhibition at 1000 µg/mL (Escherichia coli): 6 mm
- zone of inhibition at 1000 µg/mL (Klebsiella pneumoniae): 6 mm
- zone of inhibition at 1000 µg/mL (Bacillus cereus): 6 mm
- zone of inhibition at 1000 µg/mL (Salmonella typhimurium): 4 mm

SMILES: Nn1c(S)nnc1-c1ccc(-c2nnc(S)n2N)cc1
- zone of inhibition at 1000 µg/mL (Escherichia coli): 7 mm
- zone of inhibition at 1000 µg/mL (Klebsiella pneumoniae): 6 mm
- zone of inhibition at 1000 µg/mL (Bacillus cereus): 5 mm
- zone of inhibition at 1000 µg/mL (Salmonella typhimurium): 6 mm

SMILES: O=[N+]([O-])c1ccc(-c2nn3c(-c4ccc(-c5nnc6sc(-c7ccc([N+](=O)[O-])cc7)nn56)cc4)nnc3s2)cc1
- zone of inhibition at 1000 µg/mL (Escherichia coli): 5 mm
- zone of inhibition at 1000 µg/mL (Klebsiella pneumoniae): 5 mm
- zone of inhibition at 1000 µg/mL (Bacillus cereus): 5 mm
- zone of inhibition at 1000 µg/mL (Salmonella typhimurium): 5 mm

SMILES: COc1ccc(-c2nnc(-c3ccc(-c4nnc(-c5ccc(OC)cc5)o4)cc3)o2)cc1
- zone of inhibition at 1000 µg/mL (Escherichia coli): 7 mm
- zone of inhibition at 1000 µg/mL (Klebsiella pneumoniae): 5 mm
- zone of inhibition at 1000 µg/mL (Bacillus cereus): 6 mm
- zone of inhibition at 1000 µg/mL (Salmonella typhimurium): 4 mm

SMILES: O=C(N/N=C/c1ccccc1Br)c1ccc(C(=O)N/N=C/c2ccccc2Br)cc1
- zone of inhibition at 1000 µg/mL (Escherichia coli): 6 mm
- zone of inhibition at 1000 µg/mL (Klebsiella pneumoniae): 5 mm
- zone of inhibition at 1000 µg/mL (Bacillus cereus): 5 mm
- zone of inhibition at 1000 µg/mL (Salmonella typhimurium): 6 mm

SMILES: O=C(N/N=C/c1ccccc1Cl)c1ccc(C(=O)N/N=C/c2ccccc2Cl)cc1
- zone of inhibition at 1000 µg/mL (Escherichia coli): 5 mm
- zone of inhibition at 1000 µg/mL (Klebsiella pneumoniae): 6 mm
- zone of inhibition at 1000 µg/mL (Bacillus cereus): 8 mm
- zone of inhibition at 1000 µg/mL (Salmonella typhimurium): 7 mm

SMILES: c1ccc(-c2nnc(-c3ccc(-c4nnc(-c5ccccc5)o4)cc3)o2)cc1
- zone of inhibition at 1000 µg/mL (Escherichia coli): 8 mm
- zone of inhibition at 1000 µg/mL (Klebsiella pneumoniae): 7 mm
- zone of inhibition at 1000 µg/mL (Bacillus cereus): 8 mm
- zone of inhibition at 1000 µg/mL (Salmonella typhimurium): 7 mm

SMILES: O=[N+]([O-])c1ccc(-c2nnc(-c3ccc(-c4nnc(-c5ccc([N+](=O)[O-])cc5)o4)cc3)o2)cc1
- zone of inhibition at 1000 µg/mL (Escherichia coli): 9 mm
- zone of inhibition at 1000 µg/mL (Klebsiella pneumoniae): 8 mm
- zone of inhibition at 1000 µg/mL (Bacillus cereus): 9 mm
- zone of inhibition at 1000 µg/mL (Salmonella typhimurium): 8 mm

SMILES: Oc1ccc(-c2nnc(-c3ccc(-c4nnc(-c5ccc(O)cc5)o4)cc3)o2)cc1
- zone of inhibition at 1000 µg/mL (Escherichia coli): 6 mm
- zone of inhibition at 1000 µg/mL (Klebsiella pneumoniae): 6 mm
- zone of inhibition at 1000 µg/mL (Bacillus cereus): 5 mm
- zone of inhibition at 1000 µg/mL (Salmonella typhimurium): 4 mm

SMILES: Cc1cc(NS(=O)(=O)c2ccc(N)cc2)no1 [SULFAMETHOXAZOLE]
- zone of inhibition at 1000 µg/mL (Escherichia coli): 12 mm
- zone of inhibition at 1000 µg/mL (Klebsiella pneumoniae): 10 mm
- zone of inhibition at 1000 µg/mL (Bacillus cereus): 10 mm
- zone of inhibition at 1000 µg/mL (Salmonella typhimurium): 11 mm
